Source: paper PMC2871064 (Cancer research, 2010)
Where two headings read alike, the source gives them in different places.

Tests used:
[1] = tested on: stage 4 melanoma; settings: cited from earlier work
[2] = tested on: A375 cells; test: Binding of [^131I]MIP-1145 to amelanotic A375 cells; type: cell-based, human
How it was run: (§1)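 Cells per well: 50,000 for SK-MEL-3, 25,000 for A375, attached overnight. Time course: up to 6 h at 37 °C with 11.5 nM tracer (~9 × 10⁵ CPM/well) in D-MEM/0.5% BSA. Acid wash (50 mM glycine, 150 mM NaCl, pH 3.0, 4 °C, 5 min) strips the surface fraction for gamma counting; cells are scintillation-counted. Competition: 2 h, 3.6 nM tracer plus 1.6–1,600 nM unlabeled compound.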

[3] = tested on: SK-MEL-3 cells; test: Binding of [^131I]MIP-1145 to melanotic SK-MEL-3 cells; type: cell-based, human
How it was run: as §1

[4] = 2 hours, 3.6 nM tracer, up to 1.6 uM cold compound

CN(C)/N=N/c1[nH]cnc1C(N)=O [Dacarbazine]
Objective response rate ([1]; stage 4 melanoma patients): 16%

CCN(CC)CCNC(=O)c1cc(I)c(NC(=O)c2ccc(F)cc2)cc1OC [MIP-1145, N-(2-diethylamino-ethyl)-4-(4-fluoro-benzamido)-5-iodo-2-methoxy-benzamide]
Competition by non-radiolabeled MIP-1145 for [^131I]MIP-1145 binding [2, 4]: very little competition | Cell associated fraction of the total added ([2]; after 6 hours, 11.5 nM): about 13% | Competition by non-radiolabeled MIP-1145 for [^131I]MIP-1145 binding [3, 4]: very little competition | Cell associated fraction of the total added ([3]; after 6 hours, 11.5 nM): approximately 43%

interferon alpha-2b
Objective response rate ([1]; stage 4 disease, high-dose): 14%
